Measurements: ChEMBL document CHEMBL1143123, “Novel analogs of D-e-MAPP and B13. Part 2: signature effects on bioactive sphingolipids” (2008)
Active and inactive are the calls of the source. The calls are words filed in the database; no cut-off is given here.

Experiments:
MCF7 [1] = assay: Decrease in endogenous sphingosine level in human MCF7 cells at 1 uM after 24 hrs; format: functional
How it was run: (§1)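 MCF7 cells grown in RPMI 1640 with 10% FCS at 37 °C, 5% CO2. Seeded at ~50% density (1×10^6 cells), treated 24 h later with compounds in ethanol (0.1% final); controls got ethanol only. Cells washed in cold PBS and lipids extracted. Cer species and Sph quantified by HPLC-MS/MS (MRM, positive ion) against internal standards and calibration curves. Values given as pmol/nmol phospholipid and compared with ethanol controls.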

MCF7 [2] = assay: Increase in endogenous C16-ceramide level in human MCF7 cells at 10 uM after 24 hrs; format: functional, cell-based; how it was run: as §1
MCF7 [3] = assay: Increase in endogenous C14-ceramide level in human MCF7 cells at 10 uM after 24 hrs; format: functional; how it was run: as §1
MCF7 [4] = assay: Decrease in endogenous C24-ceramide level in human MCF7 cells at 10 uM after 24 hrs; format: functional; how it was run: as §1
MCF7 [5] = assay: Inhibition of acid ceramidase in human MCF7 cells assessed as enzyme degradation at 10 uM after 5 hrs; format: cell-based
MCF7 [6] = assay: Decrease in endogenous sphingosine level in human MCF7 cells at 10 uM upto 24 hrs; format: functional, cell-based; how it was run: as §1
MCF7 [7] = assay: Decrease in endogenous C24:1-ceramide level in human MCF7 cells at 10 uM after 24 hrs; format: functional; how it was run: as §1
MCF7 [8] = assay: (§2) Increase in endogenous C14-ceramide level in human MCF7 cells at 10 uM upto 24 hrs; format: functional, cell-based; how it was run: as §1
MCF7 [9] = assay: Increase in endogenous C18-ceramide level in human MCF7 cells at 10 uM after 5 mins; format: functional, cell-based; how it was run: as §1
MCF7 [10] = assay: Increase in endogenous C14-ceramide level in human MCF7 cells at 10 uM after 5 mins; format: functional, cell-based; how it was run: as §1
MCF7 [11] = assay: Increase in endogenous C16-ceramide level in human MCF7 cells at 1 uM after 24 hrs; format: functional, cell-based; how it was run: as §1
MCF7 [12] = assay: Increase in endogenous C24-ceramide level in human MCF7 cells at 10 uM after 5 mins; format: functional, cell-based; how it was run: as §1
MCF7 [13] = assay: Increase in endogenous C18-ceramide level in human MCF7 cells at 1 uM after 24 hrs; format: functional, cell-based; how it was run: as §1
MCF7 [14] = assay: Increase in endogenous C16-ceramide level in human MCF7 cells at 10 uM after 2.5 hrs; format: functional; how it was run: as §1
MCF7 [15] = assay: Increase in endogenous ceramide level in human MCF7 cells at 1 uM after 24 hrs; format: functional
How it was run: (§3)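 MCF7 cells grown in RPMI 1640 with 10% FCS at 37 °C in 5% CO2. Seeded near 50% density and treated 24 h later with compound in ethanol (0.1% final); controls got ethanol alone. Cells washed in cold PBS and extracted. Cer species, Sph and S1P measured by HPLC-MS/MS (C8 column, positive-ion MRM) against internal standards and calibration curves. Results given as pmol/nmol phospholipid phosphate, relative to ethanol controls.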

MCF7 [16] = assay: Increase in endogenous C16-ceramide level in human MCF7 cells at 10 uM after 5 mins; format: functional, cell-based; how it was run: as §1
MCF7 [17] = assay: Inhibition of endogenous sphingosine level in human MCF7 cells at 10 uM after 2.5 hrs; format: functional, cell-based; how it was run: as §3
MCF7 [18] = assay: Increase in endogenous C18-ceramide level in human MCF7 cells at 10 uM after 2.5 hrs; format: functional; how it was run: as §1
MCF7 [19] = assay: Increase in endogenous C24:1-ceramide level in human MCF7 cells at 10 uM after 5 mins; format: functional, cell-based; how it was run: as §3
MCF7 [20] = assay: Increase in endogenous C14-ceramide level in human MCF7 cells at 1 uM after 24 hrs; format: functional, cell-based; how it was run: as §1
MCF7 [21] = assay: Increase in endogenous C14-ceramide level in human MCF7 cells at 10 uM after 2.5 hrs; format: functional; how it was run: as §1
MCF7 [22] = assay: Decrease in endogenous sphingosine level in human MCF7 cells at 10 uM within 5 mins; format: functional; set-up: scale not given: the % may be the effect or the level left; how it was run: as §1
MCF7 [23] = assay: Increase in endogenous C24:1-ceramide level in human MCF7 cells after 24 hrs; format: functional; how it was run: as §3
MCF7 [24] = assay: Increase in endogenous C16-ceramide level in human MCF7 cells upto 24 hrs; format: functional; how it was run: as §1
MCF7 [25] = assay: Increase in endogenous C24:1-ceramide level in human MCF7 cells at 10 uM upto 0.5 hrs; format: functional, cell-based; how it was run: as §3
MCF7 [26] = assay: Increase in endogenous C24:1-ceramide level in human MCF7 cells upto 24 hrs; format: functional; how it was run: as §3
MCF7 [27] = assay: Increase in endogenous C14-ceramide level in human MCF7 cells after 24 hrs; format: functional; how it was run: as §1
MCF7 [28] = assay: Increase in endogenous sphingosine-1-phosphate level in human MCF7 cells after 5 to 10 hrs; format: functional, cell-based; how it was run: as §3
MCF7 [29] = assay: Increase in endogenous C16-ceramide level in human MCF7 cells at 10 uM upto 0.5 hrs; format: functional, cell-based; how it was run: as §1
MCF7 [30] = assay: Increase in endogenous sphingosine level in human MCF7 cells after 24 hrs; format: functional; how it was run: as §3
MCF7 [31] = assay: Decrease in endogenous sphingosine level in human MCF7 cells at 10 uM upto 0.5 hrs; format: functional, cell-based; how it was run: as §1
MCF7 [32] = assay: Increase in endogenous C24-ceramide level in human MCF7 cells after 24 hrs; format: functional; how it was run: as §1
MCF7 [33] = assay: Increase in endogenous C16-ceramide level in human MCF7 cells after 24 hrs; format: functional; how it was run: as §1
MCF7 [34] = assay: as §2; format: functional; how it was run: as §1
MCF7 [35] = assay: Increase in endogenous C24-ceramide level in human MCF7 cells upto 24 hrs; format: functional; how it was run: as §3
MCF7 [36] = assay: Increase in endogenous C24-ceramide level in human MCF7 cells at 10 uM upto 0.5 hrs; format: functional, cell-based; how it was run: as §1
MCF7 [37] = assay: Decrease in endogenous sphingosine level in human MCF7 cells upto 50 uM after 24 hrs; format: functional, cell-based; how it was run: as §1
MCF7 [38] = assay: Decrease in endogenous C16-ceramide level in human MCF7 cells upto 5 uM after 24 hrs; format: functional, cell-based; how it was run: as §1
MCF7 [39] = assay: Increase in endogenous ceramide level in human MCF7 cells at >25 uM after 24 hrs; format: functional, cell-based; how it was run: as §3
MCF7 [40] = assay: Decrease in endogenous C24:1-ceramide level in human MCF7 cells at 10 uM; set-up: scale not given: the % may be the effect or the level left
MCF7 [41] = assay: Decrease in endogenous C24-ceramide level in human MCF7 cells upto 5 uM after 24 hrs; format: functional, cell-based; how it was run: as §1
MCF7 [42] = assay: Decrease in endogenous sphingosine level in human MCF7 cells upto 5 uM after 24 hrs; format: functional, cell-based; how it was run: as §1
MCF7 [43] = assay: Increase in endogenous C24:1-ceramide level in human MCF7 cells upto 5 uM after 24 hrs; format: functional, cell-based; how it was run: as §3
MCF7 [44] = assay: Decrease in endogenous C16-ceramide level in human MCF7 cells at 10 uM after 24 hrs; format: functional; set-up: scale not given: the % may be the effect or the level left; how it was run: as §1
MCF7 [45] = assay: Decrease in endogenous sphingosine level in human MCF7 cells at >2.5 uM after 24 hrs; format: functional, cell-based; how it was run: as §1
MCF7 [46] = assay: Increase in endogenous C16-ceramide level in human MCF7 cells at 50 uM after 24 hrs; format: functional; how it was run: as §1
MCF7 [47] = assay: Increase in endogenous C16-ceramide level in human MCF7 cells at 10 uM after 1 to 2.5 hrs; format: functional; how it was run: as §1
MCF7 [48] = assay: Growth inhibition of human MCF7 cells after 48 hrs; format: functional, cell-based
MCF7 [49] = assay: Increase in endogenous ceramide level in human MCF7 cells at 50 uM after 24 hrs; format: functional; how it was run: as §3
MCF7 [50] = assay: Increase in endogenous ceramide level in human MCF7 cells at more than 5 uM after 24 hrs; format: functional, cell-based; how it was run: as §3
MCF7 [51] = assay: Increase in endogenous C24:1-ceramide level in human MCF7 cells at 50 uM after 24 hrs; format: functional; how it was run: as §3
MCF7 [52] = assay: Decrease in endogenous sphingosine level in human MCF7 cells at 50 uM after 24 hrs; format: functional; set-up: scale not given: the % may be the effect or the level left; how it was run: as §1
MCF7 [53] = assay: Increase in endogenous C24-ceramide level in human MCF7 cells at 50 uM after 24 hrs; format: functional; how it was run: as §3

CCCCCCCCCCCCCCN[C@H](CO)[C@H](O)c1ccc([N+](=O)[O-])cc1.Cl was tested, and the Activity (MCF7 [1]) was “Active”, the Activity (MCF7 [2]) was “Active” and the Activity (MCF7 [3]) was 850%. The Activity (MCF7 [4]) was “Active”, the Activity (MCF7 [5]) was “Active” and the Activity (MCF7 [6]) was “Active”. For the same molecule, the Activity (MCF7 [7]) was “Active” and the Activity (MCF7 [8]) was “Active”.

For CCCCCCCCCCCCCCN[C@H](C)[C@@H](O)c1ccccc1.Cl, the Activity (MCF7 [1]) was 80%, the Activity (MCF7 [9]) was “Active” and the Activity (MCF7 [10]) was “Active”. For the same molecule, the Activity (MCF7 [11]) was “Active”, the Activity (MCF7 [12]) was “inactive” and the Activity (MCF7 [5]) was “Active”. For the same molecule, the Activity (MCF7 [13]) was “Active”, the Activity (MCF7 [14]) was 330% and the Activity (MCF7 [15]) was 180%. For the same molecule, the Activity (MCF7 [16]) was “Active”, the Activity (MCF7 [17]) was “Active” and the Activity (MCF7 [18]) was 260%. The Activity (MCF7 [19]) was “inactive”, the Activity (MCF7 [20]) was “Active” and the Activity (MCF7 [21]) was 430%. For the same molecule, the Activity (MCF7 [22]) was 25%.

O=C(CCCCCCCCCCCCCCC[n+]1ccccc1)N[C@H](CO)[C@H](O)c1ccc([N+](=O)[O-])cc1.[Br-] was tested, and the Activity (MCF7 [23]) was 270%, the Activity (MCF7 [24]) was 820% and the Activity (MCF7 [25]) was “Active”. The Activity (MCF7 [26]) was 260%, the Activity (MCF7 [27]) was 800% and the Activity (MCF7 [28]) was “Active”. The Activity (MCF7 [29]) was “Active”, the Activity (MCF7 [30]) was 350% and the Activity (MCF7 [31]) was “Active”. For the same molecule, the Activity (MCF7 [32]) was 140%, the Activity (MCF7 [33]) was 800% and the Activity (MCF7 [34]) was 760%. For the same molecule, the Activity (MCF7 [35]) was 130% and the Activity (MCF7 [36]) was “Active”.

For CCCCCCCCCCCCCC(=O)N[C@H](C)[C@@H](O)c1ccccc1, the Activity (MCF7 [37]) was “Active”, the Activity (MCF7 [38]) was “Active” and the Activity (MCF7 [39]) was “Active”. The Activity (MCF7 [40]) was 30%, the Activity (MCF7 [41]) was “Active” and the Activity (MCF7 [42]) was “Active”. The Activity (MCF7 [43]) was “Active”, the Activity (MCF7 [4]) was 30% and the Activity (MCF7 [44]) was 30%. The Activity (MCF7 [45]) was “Active”.

With CCCCCCCCCCCCCC(=O)N[C@H](CO)[C@H](O)c1ccc([N+](=O)[O-])cc1 the Activity (MCF7 [46]) was 340%, the Activity (MCF7 [47]) was 120% and the Activity (MCF7 [48]) was “Active”. For the same molecule, the Activity (MCF7 [40]) was 80%, the Activity (MCF7 [49]) was 300% and the Activity (MCF7 [4]) was 80%. The Activity (MCF7 [50]) was “Active”, the Activity (MCF7 [51]) was 380% and the Activity (MCF7 [52]) was 50%. For the same molecule, the Activity (MCF7 [18]) was “Active”, the Activity (MCF7 [21]) was 120% and the Activity (MCF7 [53]) was 220%.
